Consider 1 substance from paper PMC4773674 (Journal of Diabetes Investigation, 2015).

Data set [1] can be described thus: Serum IDeg pharmacokinetics. Type of data set: in vivo, Japanese patients with type 1 diabetes. In short, it runs like this:
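Serum drug levels were measured by specific sandwich ELISA. Troughs were drawn before each of 6 once-daily doses given at 20.00 h. After the last dose, samples were taken every 1–2 h to 24 h, then at 30, 36, 48, 72, 96 and 120 h. Post-hoc steady-state time was the time from first dose until troughs exceeded 90% of final plateau.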

For data set [2] the following is noted: cited from earlier work.
Data set [3] is described as follows: Safety: adverse events, hypoglycemic episodes, injection-site reactions. Type of data set: in vivo, Japanese patients with type 1 diabetes. An outline of the steps:
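Randomized, double-blind, two-period crossover trial with once-daily […] dosing at 20.00 h for 6 days; periods separated by 7–21-day washout; insulin aspart boluses allowed. Safety end-points: AEs, injection-site reactions, ECG, vital signs, labs. Confirmed hypoglycemia: severe (ADA definition), plasma glucose <3.1 mmol/L, or full blood glucose <2.8 mmol/L.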

As to insulin degludec [IDeg], the “Time to steady state (trough concentrations exceeding 90% of final plateau)” value in data set [1] (once-daily dosing, all Japanese patients, confirmed by post-hoc analyses) is 2 to 3 days. Further, the “Time for which serum IDeg was detectable after the last dose” value in data set [1] (steady state, 120 h = end of observation period, Japanese patients) is recorded as “at least 120 h”. Moreover, the “AUCτ,SS, 24-h exposure” value in data set [2] (Caucasian patients, 0.4 U/kg) was 82,612 pmol h/L. Further, in data set [2] (previously shown), the “Time to steady state” value is 2 to 3 days. Also, the Tolerability entry in data set [3] (6 days of once-daily 0.4 U/kg, 22 Japanese type 1 diabetes patients) is “well tolerated”. In data set [3] (after treatment with IDeg), the Injection-site reactions result is “no injection‐site reactions were recorded” and the “Serious AEs” value is reported as “No serious AEs occurred”. The “Treatment-emergent AEs (other than hypoglycemia), number” value in data set [3] (after treatment with IDeg, all AEs mild) is recorded as “three”. The “Patients with confirmed treatment-emergent hypoglycemic episodes, number” value in data set [3] (fixed dose 0.4 U/kg) was found to be 13 patients. Further, the “Confirmed treatment-emergent hypoglycemic episodes, number” value in data set [3] (fixed dose 0.4 U/kg, confirmed = severe, or plasma glucose <3.1 mmol/L) stood at 93.
